# Key:
# Rattus norvegicus [1] = experiment: Biodistribution of compound in rat gonads at 45 min after intravenous administration; format: ADME, organism-based, Gonad; details: in vivo, 0.75 h
# Method in brief: (§1)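 Time course in Sprague-Dawley rats after lateral tail-vein injection of the 99mTc complex in normal saline (~12.5 μCi/mL) at ~25 μCi/kg. Tissues were sampled at the stated times, washed with saline, blotted, weighed and γ-counted to give percent injected dose per g. Values are averages of male and female rats.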
# Rattus norvegicus [2] = experiment: Biodistribution of compound in rat gonads at 5 min after intravenous administration; format: ADME, organism-based, Gonad; details: in vivo; method in brief: as §1
# Rattus norvegicus [3] = experiment: Biodistribution of compound in rat heart at 1440 min after intravenous administration; format: ADME, organism-based; details: in vivo, 24 h; method in brief: as §1
# Rattus norvegicus [4] = experiment: Biodistribution of compound in rat bone at 180 min after intravenous administration; format: ADME, organism-based, Bone element; details: in vivo, 3 h; method in brief: as §1
# Rattus norvegicus [5] = experiment: Biodistribution of compound in rat liver at 90 min after intravenous administration; format: ADME, organism-based; details: in vivo, 1.5 h
# Method in brief: (§2)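 Rats received the 99mTc complex in normal saline (~12.5 μCi/mL) by lateral tail vein injection at ~25 μCi/kg and were killed by cervical dislocation at the stated time. Tissues were washed with saline, blotted, weighed and γ-counted to give percent injected dose/g. Time-course values are averages of male and female rats.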
# Rattus norvegicus [6] = experiment: Biodistribution of compound in rat bone at 90 min after intravenous administration; format: ADME, organism-based, Bone element; details: in vivo, 1.5 h; method in brief: as §1
# Rattus norvegicus [7] = experiment: Biodistribution of compound in rat lungs at 360 min after intravenous administration; format: ADME, organism-based, Lung; details: in vivo, 6 h; method in brief: as §2
# Rattus norvegicus [8] = experiment: Biodistribution of compound in rat kidney at 45 min after intravenous administration; format: ADME, organism-based; details: in vivo, 0.75 h; method in brief: as §1
# Rattus norvegicus [9] = experiment: Biodistribution of compound in rat eye at 360 min after intravenous administration; format: ADME, organism-based; details: in vivo, 6 h; method in brief: as §1
# Rattus norvegicus [10] = experiment: Biodistribution of compound in rat lung after 5 min of administration; format: ADME, organism-based; details: in vivo; method in brief: as §2
# Rattus norvegicus [11] = experiment: Biodistribution of compound in rat gonads at 360 min after intravenous administration; format: ADME, organism-based, Gonad; details: in vivo, 6 h; method in brief: as §1
# Rattus norvegicus [12] = experiment: Biodistribution of compound in rat bone marrow at 180 min after intravenous administration; format: ADME, organism-based; details: in vivo, 3 h; method in brief: as §1
# Rattus norvegicus [13] = experiment: Biodistribution of compound in rat muscle at 5 min after intravenous administration; format: ADME, organism-based, Muscle tissue; details: in vivo; method in brief: as §2
# Rattus norvegicus [14] = experiment: Biodistribution of compound in rat liver at 180 min after intravenous administration; format: ADME, organism-based; details: in vivo, 3 h; method in brief: as §1
# Rattus norvegicus [15] = experiment: Biodistribution of compound in rat kidney at 360 min after intravenous administration; format: ADME, organism-based; details: in vivo, 6 h; method in brief: as §1
# Rattus norvegicus [16] = experiment: Biodistribution of compound in rat liver after 5 min of administration; format: ADME, organism-based; details: in vivo
# Method in brief: (§3)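 Female Sprague-Dawley rats (150–200 g) received the 99mTc complex in normal saline (~12.5 μCi/mL) via a lateral tail vein at ~25 μCi/kg. They were killed by cervical dislocation 5 min after injection. Tissues were washed with saline, blotted, weighed and γ-counted, and the read-out was percent injected dose per g tissue.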
# Rattus norvegicus [17] = experiment: Biodistribution of compound in rat muscle at 1440 min after intravenous administration; format: ADME, organism-based, Muscle tissue; details: in vivo, 24 h; method in brief: as §2
# Rattus norvegicus [18] = experiment: Biodistribution of compound in rat kidney at 5 min after intravenous administration; format: ADME, organism-based; details: in vivo; method in brief: as §1
# Rattus norvegicus [19] = species: Rattus norvegicus; experiment: The compound was tested for the plasma binding in rat; format: ADME, organism-based
# Rattus norvegicus [20] = experiment: Biodistribution of compound in rat lungs at 90 min after intravenous administration; format: ADME, organism-based, Lung; details: in vivo, 1.5 h; method in brief: as §2
# Rattus norvegicus [21] = experiment: Biodistribution of compound in rat urine at 1440 min after intravenous administration; format: ADME, organism-based; details: in vivo, 24 h; method in brief: as §2
# Rattus norvegicus [22] = experiment: Biodistribution of compound in rat kidney at 1440 min after intravenous administration; format: ADME, organism-based; details: in vivo, 24 h; method in brief: as §1
# Rattus norvegicus [23] = experiment: Biodistribution of compound in rat blood at 45 min after intravenous administration; format: ADME, organism-based; details: in vivo, 0.75 h; method in brief: as §1
# Rattus norvegicus [24] = experiment: Biodistribution of compound in rat feces at 1440 min after intravenous administration; format: ADME, organism-based; details: in vivo, 24 h
# Rattus norvegicus [25] = experiment: Biodistribution of compound in rat kidney after 5 min of administration; format: ADME, organism-based; details: in vivo; method in brief: as §3
# Rattus norvegicus [26] = experiment: Biodistribution of compound in rat muscle at 90 min after intravenous administration; format: ADME, organism-based, Muscle tissue; details: in vivo, 1.5 h; method in brief: as §2
# Rattus norvegicus [27] = experiment: Biodistribution of compound in rat liver at 5 min after intravenous administration; format: ADME, organism-based; details: in vivo; method in brief: as §2
# Rattus norvegicus [28] = experiment: Biodistribution of compound in rat bone marrow at 360 min after intravenous administration; format: ADME, organism-based; details: in vivo, 6 h; method in brief: as §1
# [29] = The compound was tested for the plasma binding in human; format: ADME, cell-free
# Method in brief: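 Fresh heparinized human plasma (1.0 mL, obtained daily) was spiked with 0.02 mL test solution and incubated about 15 min. Duplicate samples went through saline-equilibrated Sephadex G-25 desalting columns by centrifugation. Eluate and gel were γ-counted for 1 min or to 1% σ error. % bound = net cpm eluate / net cpm (eluate + gel) × 100.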
# Rattus norvegicus [30] = experiment: Biodistribution of compound in rat heart after 5 min of administration; format: ADME, organism-based; details: in vivo; method in brief: as §3
# Rattus norvegicus [31] = experiment: Biodistribution of compound in rat eye at 90 min after intravenous administration; format: ADME, organism-based; details: in vivo, 1.5 h; method in brief: as §1
# Rattus norvegicus [32] = experiment: Biodistribution of compound in rat eye at 1440 min after intravenous administration; format: ADME, organism-based; details: in vivo, 24 h; method in brief: as §1
# Rattus norvegicus [33] = experiment: Biodistribution of compound in rat eye at 180 min after intravenous administration; format: ADME, organism-based; details: in vivo, 3 h; method in brief: as §1
# Rattus norvegicus [34] = experiment: Biodistribution of compound in rat eye at 5 min after intravenous administration; format: ADME, organism-based; details: in vivo; method in brief: as §1
# Rattus norvegicus [35] = experiment: Biodistribution of compound in rat lungs at 1440 min after intravenous administration; format: ADME, organism-based, Lung; details: in vivo, 24 h; method in brief: as §2
# Rattus norvegicus [36] = experiment: Biodistribution of compound in rat muscle at 360 min after intravenous administration; format: ADME, organism-based, Muscle tissue; details: in vivo, 6 h; method in brief: as §2
# Rattus norvegicus [37] = experiment: Biodistribution of compound in rat liver at 1440 min after intravenous administration; format: ADME, organism-based; details: in vivo, 24 h; method in brief: as §1
substance,measurement,setting,value
"Bis(1,3,5-trimethylbenzene)technetium",Dose/g,Rattus norvegicus [1],0.86 % dose
same,Dose/g,Rattus norvegicus [2],0.1 % dose
same,Dose/g,Rattus norvegicus [3],0.77 % dose
same,Dose/g,Rattus norvegicus [4],1.5 % dose/organ
same,Dose/g,Rattus norvegicus [5],3.6 % dose/organ
same,Dose/g,Rattus norvegicus [6],1.4 % dose/organ
same,Dose/g,Rattus norvegicus [7],0.34 % dose/organ
same,Dose/g,Rattus norvegicus [8],5.8 % dose
same,Dose/g,Rattus norvegicus [9],0.019 % dose
same,Dose/g,Rattus norvegicus [10],0.82%
same,Dose/g,Rattus norvegicus [11],0.05 % dose
same,Dose/g,Rattus norvegicus [12],0.13 % dose/organ
same,Dose/g,Rattus norvegicus [13],30 % dose/organ
same,Dose/g,Rattus norvegicus [14],1.9 % dose/organ
same,Dose/g,Rattus norvegicus [15],0.9 % dose
same,Dose/g,Rattus norvegicus [16],0.98%
same,Dose/g,Rattus norvegicus [17],25 % dose/organ
same,Dose/g,Rattus norvegicus [18],13.6 % dose
same,Plasma binding,Rattus norvegicus [19],11%
same,Dose/g,Rattus norvegicus [20],0.6 % dose/organ
same,Dose/ml,Rattus norvegicus [21],26 % dose
same,Dose/g,Rattus norvegicus [22],0.4 % dose
same,Dose/ml,Rattus norvegicus [23],1.24 % dose
same,Dose/g,Rattus norvegicus [24],36.2 % dose
same,Dose/g,Rattus norvegicus [25],7.9%
same,Dose/g,Rattus norvegicus [26],25 % dose/organ
same,Dose/g,Rattus norvegicus [27],10.4 % dose/organ
same,Dose/g,Rattus norvegicus [28],0.09 % dose/organ
same,Plasma binding,[29],21%
same,Dose/g,Rattus norvegicus [30],1.9%
same,Dose/g,Rattus norvegicus [31],0.044 % dose
same,Dose/g,Rattus norvegicus [32],0.01 % dose/organ
same,Dose/g,Rattus norvegicus [33],0.016 % dose
same,Dose/g,Rattus norvegicus [34],0.041 % dose
same,Dose/g,Rattus norvegicus [35],0.2 % dose/organ
same,Dose/g,Rattus norvegicus [36],29 % dose/organ
same,Dose/g,Rattus norvegicus [37],0.3 % dose/organ

# Reference: ChEMBL document CHEMBL1125797, “Synthesis, characterization and myocardial uptake of cationic bis(arene)technetium(I) complexes” (J Med Chem, 1991)
